Measurements: ChEMBL document CHEMBL1687707, “Changes in the plasmodial surface anion channel reduce leupeptin uptake and can confer drug resistance in Plasmodium falciparum-infected erythrocytes” (Antimicrob Agents Chemother, 2008)
The source made the active and inactive calls. The calls are words filed in the database; no cut-off is given here.

Assays:
Plasmodium falciparum [1] = experiment: Antimicrobial activity against wild type Plasmodium falciparum HB3 infected in erythrocytes assessed as growth inhibition after 72 hrs by SYBR Green I-based fluorescence assay; assay type: functional, organism-based; conditions: HB3, 72 h
Plasmodium falciparum [2] = experiment: Antimicrobial activity against leupeptin resistant-Plasmodium falciparum HB3-leuR1 mutant infected in erythrocytes assessed as growth inhibition after 72 hrs by SYBR Green I-based fluorescence assay; assay type: functional, organism-based; conditions: HB3-leuR1, 72 h
How it was run: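 Sorbitol-synchronized cultures seeded at 0.2–0.5% parasitemia, 5% hematocrit in RPMI 1640/25 mM HEPES/2% serum/hypoxanthine. Incubated 72 h at 37°C in 5% O₂-5% CO₂. Freeze-thaw, then SYBR green I, 30 min dark, fluorescence 485/528 nm. Triplicate means with background subtracted (20 μM chloroquine-killed cultures). IC50 by nonlinear fit, three or more experiments.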

Plasmodium falciparum [3] = experiment: Antimicrobial activity against leupeptin resistant-Plasmodium falciparum HB3-leuR1 mutant infected in erythrocytes assessed as growth inhibition after 5 days by SYBR Green I-based fluorescence assay; conditions: HB3-leuR1, 5 days
Plasmodium falciparum [4] = experiment: Antimicrobial activity against wild type Plasmodium falciparum HB3 infected in erythrocytes assessed as growth inhibition after 5 days by SYBR Green I-based fluorescence assay; conditions: HB3, 5 days
[5] = target: T1, Cysteine protease falcipain-3 (Plasmodium falciparum) (UniProt Q9NAW4); experiment: Inhibition of Cysteine protease falcipain-3 in Plasmodium falciparum HB3-leuR1 mutant infected erythrocytes assessed as slowing of substrate hydrolysis by Z-Phe-Arg-AMC substrate hydrolysis assay
T1 sequence (whole entry): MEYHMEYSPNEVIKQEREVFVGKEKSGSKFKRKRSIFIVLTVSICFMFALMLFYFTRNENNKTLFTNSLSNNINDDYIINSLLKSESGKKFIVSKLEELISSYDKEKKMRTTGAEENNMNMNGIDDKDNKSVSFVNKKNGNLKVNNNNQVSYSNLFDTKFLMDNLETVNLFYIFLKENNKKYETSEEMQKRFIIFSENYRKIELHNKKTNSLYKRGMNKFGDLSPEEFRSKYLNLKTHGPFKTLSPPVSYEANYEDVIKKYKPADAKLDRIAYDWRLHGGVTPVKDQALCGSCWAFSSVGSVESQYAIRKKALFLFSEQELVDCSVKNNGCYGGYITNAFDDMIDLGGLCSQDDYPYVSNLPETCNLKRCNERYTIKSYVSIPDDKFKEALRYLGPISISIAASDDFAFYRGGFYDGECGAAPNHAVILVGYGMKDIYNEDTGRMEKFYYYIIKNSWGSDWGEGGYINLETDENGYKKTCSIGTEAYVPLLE
How it was run: (§1)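 Soluble extracts from trophozoite-infected erythrocytes enriched to 95–99% parasitemia (Percoll-sorbitol). Adjusted to 40 μg/ml protein in 0.1 M sodium acetate pH 5.5 with 10 mM DTT, with or without leupeptin. Prewarmed to 37°C; 50 μM Z-Phe-Arg-AMC added; fluorescence 353/442 nm read every 2 min. Rates by regression over 10–90 min, triplicate. K0.5 fit with Hill coefficient 1.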

Falcipain 2 [6] = target: Falcipain 2 (Plasmodium falciparum, UniProt Q9N6S8); experiment: Inhibition of Cysteine protease falcipain-2 in Plasmodium falciparum HB3-leuR1 mutant infected erythrocytes by Z-Phe-Arg-AMC substrate hydrolysis assay; how it was run: as §1
[7] = (§2) Activity of PSAS assessed as channel-mediated drug uptake measured by inhibition of papain-mediated substrate hydrolysis by leupeptin resistant-Plasmodium falciparum HB3-leuR1 infected erythrocyte cytosol harvested from cells incubated at 40 uM for 15 mins by Z-Phe-Arg-AMC substrate hydrolysis assay
[8] = as §2, with “Plasmodium” for “leupeptin resistant-Plasmodium”, “HB3” for “HB3-leuR1”, “mins in presence og PSAC antagonist NPF1” for “mins”; assay type: functional
How it was run: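 Erythrocyte cytosol was released with 0.05% saponin, and 10⁸-cell equivalents were incubated with 150 ng/ml papain and 10 mM DTT at pH 5.5. Z-Phe-Arg-AMC (50 μM) hydrolysis was read every 2 min for 10 min, given as percent inhibition; four experiments.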

[9] = Inhibition of PSAC-mediated sorbitol uptake in erythrocytes infected with leupeptin resistant-Plasmodium falciparum HB3-leuR1 at 50 uM; assay type: cell-based
Plasmodium falciparum [10] = experiment: Reduction in formation of hemozoin crystals in leupeptin resistant-Plasmodium falciparum HB3-leuR1 mutant infected in erythrocytes at 100 uM for 6 hrs by transmission electron microscopy; assay type: functional, organism-based
How it was run: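 Infected erythrocytes cultured with 100 μM leupeptin for 6 h. Fixed overnight at 4°C in 2.5% glutaraldehyde-4% paraformaldehyde in cacodylate pH 7.4. Postfixed in osmium tetroxide-ferricyanide, stained with uranyl acetate, embedded in Spurr's resin. Thin sections stained with uranyl acetate/lead citrate and imaged at 80 kV.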

Plasmodium falciparum [11] = experiment: Reduction in formation of hemozoin crystals in wild type Plasmodium falciparum HB3 infected in erythrocytes at 100 uM for 6 hrs by transmission electron microscopy; assay type: functional, organism-based
How it was run: (§3)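 For electron microscopy, infected erythrocytes were cultured with 100 μM leupeptin for 6 h. They were fixed overnight at 4°C in 2.5% glutaraldehyde/4% paraformaldehyde in 0.1 M cacodylate pH 7.4, postfixed in osmium tetroxide/ferricyanide and stained with uranyl acetate. Samples were Spurr-embedded, and thin sections were lead/uranyl stained and imaged at 80 kV.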

[12] = target: T2, Cysteine protease falcipain-3 (Plasmodium falciparum, UniProt Q9NAW4); experiment: Inhibition of Cysteine protease falcipain-3 in Plasmodium falciparum HB3 infected erythrocytes by Z-Phe-Arg-AMC substrate hydrolysis assay
T2 sequence (Q9NAW4 whole entry): T1 sequence (whole entry)
How it was run: (§4)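 Soluble extracts came from trophozoite-infected cells enriched to 95–99% parasitemia. They were set at 40 μg/ml protein in 0.1 M sodium acetate pH 5.5 with 10 mM DTT and leupeptin, prewarmed to 37°C, then given 50 μM Z-Phe-Arg-AMC. Fluorescence (353/442 nm) was read every 2 min, with rates regressed over 10–90 min and triplicate means. K0.5 came from a 1:1 fit; n=4.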

Plasmodium falciparum [13] = experiment: Reduction in hemozoin production in leupeptin resistant-Plasmodium falciparum HB3-leuR1 mutant infected in erythrocytes at 50 uM for 18 hrs by absorbance scan at 400 nm
Plasmodium falciparum [14] = experiment: Antimicrobial activity against leupeptin resistant-Plasmodium falciparum HB3-leuR1 mutant infected in erythrocytes assessed as growth inhibition after 72 hrs in presence of PSAC antagonist NPF1 by SYBR Green I-based fluorescence assay; assay type: functional, organism-based
How it was run: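 SYBR green I growth assay for 72 h at 37°C using serial dilutions of several fixed molar ratios of leupeptin and NPF-1. IC50 of each agent interpolated for each ratio and plotted as an isobologram. Background subtracted using chloroquine-killed cultures.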

Plasmodium falciparum [15] = experiment: Induction of parasite morphology changes in wild type Plasmodium falciparum HB3 infected in erythrocytes assessed as occurrence of enlarged digestive vacuoles by transmission electron microscopy; assay type: functional, organism-based; how it was run: as §3
[16] = Inhibition of PSAC-mediated sorbitol uptake in erythrocytes infected with Plasmodium falciparum HB3 at 50 uM; assay type: cell-based
How it was run: (§5)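 Percoll-sorbitol-enriched trophozoite-infected cells were washed in PBS, then suspended at 0.5% hematocrit in 280 mM sorbitol, 20 mM sodium HEPES and 0.1 mg/ml BSA, pH 7.4, with PSAC antagonists. Osmotic lysis kinetics gave half-times, and K0.5 was fitted by nonlinear least squares.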

[17] = target: T1, Cysteine protease falcipain-3 (Plasmodium falciparum); experiment: Inhibition of Cysteine protease falcipain-3 in Plasmodium falciparum HB3 infected erythrocytes assessed as slowing of substrate hydrolysis by Z-Phe-Arg-AMC substrate hydrolysis assay; how it was run: as §1
[18] = target: T3, Falcipain 2 (Plasmodium falciparum) (UniProt Q9N6S8); experiment: Inhibition of Cysteine protease falcipain-2 in Plasmodium falciparum HB3-leuR1 mutant infected erythrocytes assessed as slowing of substrate hydrolysis by Z-Phe-Arg-AMC substrate hydrolysis assay; how it was run: as §1
T3 sequence (whole entry): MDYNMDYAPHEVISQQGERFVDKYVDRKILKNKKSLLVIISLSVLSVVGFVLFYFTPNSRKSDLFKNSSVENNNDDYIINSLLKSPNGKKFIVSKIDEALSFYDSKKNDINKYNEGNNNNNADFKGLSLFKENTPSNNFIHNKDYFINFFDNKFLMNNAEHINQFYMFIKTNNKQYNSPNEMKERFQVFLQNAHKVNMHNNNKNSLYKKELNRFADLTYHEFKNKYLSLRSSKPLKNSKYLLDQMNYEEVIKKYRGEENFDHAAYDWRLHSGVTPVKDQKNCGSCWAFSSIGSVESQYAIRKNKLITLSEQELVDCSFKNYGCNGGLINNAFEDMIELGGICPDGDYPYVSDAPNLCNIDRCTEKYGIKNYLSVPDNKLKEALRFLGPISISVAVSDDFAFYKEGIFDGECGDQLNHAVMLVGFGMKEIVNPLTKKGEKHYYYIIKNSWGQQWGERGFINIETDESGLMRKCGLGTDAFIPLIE

[19] = Activity of PSAS assessed as channel-mediated drug uptake measured by inhibition of papain-mediated substrate hydrolysis by Plasmodium falciparum HB3 infected erythrocyte cytosol harvested from cells incubated at 40 uM for 15 mins by Z-Phe-Arg-AMC substrate hydrolysis assay
How it was run: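 They were counted, then lysed at 20% hematocrit with 0.05% saponin. Cytosol from 10⁸ cells went into pH 5.5 acetate with 10 mM DTT and 150 ng/ml papain, then 50 μM Z-Phe-Arg-AMC. Rates came from 353/442 nm readings over 10 min; four experiments.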

[20] = target: T3, Falcipain 2 (Plasmodium falciparum); experiment: Inhibition of Cysteine protease falcipain-2 in Plasmodium falciparum HB3 infected erythrocytes assessed as slowing of substrate hydrolysis by Z-Phe-Arg-AMC substrate hydrolysis assay; how it was run: as §1
Plasmodium falciparum [21] = experiment: Induction of parasite morphology changes in leupeptin resistant-Plasmodium falciparum HB3-leuR1 mutant infected in erythrocytes assessed as occurrence of enlarged digestive vacuoles by transmission electron microscopy; assay type: functional, organism-based
[22] = target: Cysteine protease falcipain-3 (Plasmodium falciparum, UniProt Q9NAW4); experiment: Inhibition of Cysteine protease falcipain-3 in Plasmodium falciparum HB3-leuR1 mutant infected erythrocytes by Z-Phe-Arg-AMC substrate hydrolysis assay; how it was run: as §1
Plasmodium falciparum [23] = experiment: Reduction in hemozoin production in wild type Plasmodium falciparum HB3 infected in erythrocytes at 50 uM for 18 hrs by absorbance scan at 400 nm
Falcipain 2 [24] = target: T4, Falcipain 2 (Plasmodium falciparum, UniProt Q9N6S8); experiment: Inhibition of Cysteine protease falcipain-2 in Plasmodium falciparum HB3 infected erythrocytes by Z-Phe-Arg-AMC substrate hydrolysis assay; how it was run: as §4
T4 sequence (Q9N6S8 whole entry): T3 sequence (whole entry)

[25] = Inhibition of single PSAC in erythrocytes infected with Plasmodium falciparum HB3 at 100 to 5000 uM by cell attached patch clamp method; assay type: cell-based
How it was run: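 Cell-attached patch-clamp recordings were made on trophozoite-stage infected erythrocytes. Bath and pipette solutions were symmetric: 1,000 mM choline chloride, 115 mM NaCl, 10 mM MgCl₂, 5 mM CaCl₂ and 20 mM sodium HEPES, pH 7.4.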

[26] = Inhibition of PSAC-mediated sorbitol uptake in erythrocytes infected with leupeptin resistant-Plasmodium falciparum HB3-leuR1 by osmotic lysis half-time determination assay; assay type: cell-based
[27] = Inhibition of PSAC-mediated sorbitol uptake in erythrocytes infected with Plasmodium falciparum HB3 at 100 to 5000 uM by osmotic lysis half-time determination assay; assay type: cell-based; how it was run: as §5
[28] = Inhibition of single PSAC in erythrocytes infected with leupeptin resistant-Plasmodium falciparum HB3-leuR1 cell attached patch clamp method; assay type: cell-based

C[C@@H]1CC[C@H]2[C@@H](C)C(=O)O[C@@H]3O[C@@]4(C)CC[C@@H]1[C@]32OO4 [ARTEMISININ]
IC50 (Plasmodium falciparum [1]): 8.36 nM
IC50 (Plasmodium falciparum [2]): 7.71 nM

CN(CC[C@H](N)CC(=O)N[C@H]1C=C[C@H](n2ccc(N)nc2=O)O[C@@H]1C(=O)O)C(=N)N [BLASTICIDIN_S]
IC50 (Plasmodium falciparum [3]): 1150 nM
IC50 (Plasmodium falciparum [4]): 430 nM

CC(C)C[C@H](NC(=O)[C@H]1O[C@@H]1C(=O)O)C(=O)NCCCCN=C(N)N [E-64]
IC50 (Plasmodium falciparum [3]): 5880 nM
IC50 (Plasmodium falciparum [4]): 3690 nM

CC(=O)N[C@@H](CC(C)C)C(=O)N[C@@H](CC(C)C)C(=O)N[C@H](C=O)CCCNC(=N)N [LEUPEPTIN]
inhibition [5]: Active
IC50 (Falcipain 2 [6]): 98 nM
Activity [7]: inactive
Activity [8]: inactive
inhibition [9]: inactive
IC50 (Plasmodium falciparum [3]): 74000 nM
Activity (Plasmodium falciparum [10]): inactive
Activity (Plasmodium falciparum [11]): Active
IC50 [12]: 87 nM
Activity (Plasmodium falciparum [13]): inactive
growth inhibition (GI) (Plasmodium falciparum [14]): inactive
Activity (Plasmodium falciparum [15]): Active
inhibition [16]: inactive
inhibition [17]: Active
inhibition [18]: Active
Activity [19]: Active
inhibition [20]: Active
Activity (Plasmodium falciparum [21]): inactive
IC50 [22]: 98 nM
IC50 (Plasmodium falciparum [4]): 18000 nM
Activity (Plasmodium falciparum [23]): Active
IC50 (Falcipain 2 [24]): 87 nM

CC(C)CC(=O)N[C@H](C(=O)N[C@H](C(=O)N[C@@H](CC(C)C)[C@@H](O)CC(=O)N[C@@H](C)C(=O)N[C@@H](CC(C)C)[C@@H](O)CC(=O)O)C(C)C)C(C)C [PEPSTATIN]
IC50 (Plasmodium falciparum [3]): 29400 nM
IC50 (Plasmodium falciparum [4]): 39200 nM

O=C(CCc1ccc(O)cc1)c1c(O)cc(O)cc1O[C@@H]1O[C@H](CO)[C@@H](O)[C@H](O)[C@H]1O [PHLORIZIN]
IC50 [25]: 17000 nM
inhibition [26]: inactive
inhibition [27]: Active
IC50 [28]: 340000 nM

C=C[C@H]1CN2CC[C@H]1C[C@H]2[C@H](O)c1ccnc2ccc(OC)cc12 [QUININE]
IC50 (Plasmodium falciparum [1]): 77.1 nM
IC50 (Plasmodium falciparum [2]): 74 nM
